For orientation: IC50 means the midpoint of a concentration-inhibition curve.

Activity calls are given as the source filed them. The calls are words filed in the database; no cut-off is given here. Some results are limits rather than exact numbers.

IC50, Activity and inhibition data for 49 molecules are collected here from ChEMBL document CHEMBL4152184, “NB 06: From a simple lysosomotropic aSMase inhibitor to tools for elucidating the role of lysosomes in signaling apoptosis and LPS-induced inflammation” (Eur J Med Chem, 2018).

Assay [1] concerns the target T1, Sphingomyelin phosphodiesterase (Homo sapiens, UniProt P17405).
T1 sequence (P17405 whole entry): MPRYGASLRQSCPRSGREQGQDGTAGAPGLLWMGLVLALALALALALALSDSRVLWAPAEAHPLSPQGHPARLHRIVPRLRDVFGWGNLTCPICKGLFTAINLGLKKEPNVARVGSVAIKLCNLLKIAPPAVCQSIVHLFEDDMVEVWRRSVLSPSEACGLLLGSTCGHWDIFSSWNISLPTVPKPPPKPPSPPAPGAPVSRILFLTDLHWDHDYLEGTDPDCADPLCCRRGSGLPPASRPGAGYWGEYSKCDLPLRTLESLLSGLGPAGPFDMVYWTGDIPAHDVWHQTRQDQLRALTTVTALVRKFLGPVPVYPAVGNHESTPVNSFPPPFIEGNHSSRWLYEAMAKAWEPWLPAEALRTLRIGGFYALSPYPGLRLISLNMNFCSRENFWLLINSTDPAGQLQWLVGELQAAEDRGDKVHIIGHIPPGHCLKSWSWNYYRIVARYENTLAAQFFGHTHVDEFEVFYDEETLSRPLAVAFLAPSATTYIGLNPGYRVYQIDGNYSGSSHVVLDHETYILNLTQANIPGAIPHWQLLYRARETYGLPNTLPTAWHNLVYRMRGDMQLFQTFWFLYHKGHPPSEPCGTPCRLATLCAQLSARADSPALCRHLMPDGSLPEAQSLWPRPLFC
Kind of assay: Inhibition of mmLDL-stimulated acid sphingomyelinase in human PBMC lysates using BODIPY FL C5-sphingomyelin as substrate preincubated for 30 mins followed by mmLDL stimulation measured after 2 hrs by HPLC method.

For assay [2], the system named is PBMC. The assay is described as follows: Inhibition of mmLDL-stimulated apoptosis in human PBMC assessed as apoptotic cells at 2 uM preincubated for 30 mins followed by mmLDL stimulation measured after 4 hrs by YO-PRO-1/Hoechst 33342 staining based assay (reference value: 100%). Also on record: scale not given: the % may be the effect or the level left. In kind it is functional. Put shortly: (§1)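 PBMC pre-incubated 30 min with 2 μM compound, then stimulated with mmLDL (27 μg/mL; line 5) or TNFalpha (3 ng/mL; line 1) for 4 h. Apoptotic cells stained with YO-PRO-1 and all cells with Hoechst 33342. Each plate had control, stimulus, compound alone and compound plus stimulus; n = 3. Values are on a 0% (untreated control, corrected for spontaneous apoptosis) to 100% (stimulus alone) scale; means ± SE.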

The test system of assay [3] is PBMC. The assay is described as follows: Inhibition of TNFalpha-stimulated apoptosis in human PBMC assessed as apoptotic cells at 2 uM preincubated for 30 mins followed by TNFalpha stimulation measured after 4 hrs by YO-PRO-1/Hoechst 33342 staining based assay relative to control. Also on record: scale not given: the % may be the effect or the level left. In kind it is functional. An outline of the steps:
as §1

Assay [4] addresses T2, Sphingomyelin phosphodiesterase (Homo sapiens) (UniProt P17405).
T2 sequence (whole entry): T1 sequence (P17405 whole entry)
The assay is described as follows: Inhibition of mmLDL-stimulated acid sphingomyelinase in human PBMC lysates at 0.5 to 50 uM preincubated for 30 mins followed by mmLDL stimulation measured after 4 hrs by YO-PRO-1/Hoechst 33342 staining based assay.

Assay [5] concerns the target T2, Sphingomyelin phosphodiesterase (Homo sapiens). Kind of assay: Inhibition of mmLDL-stimulated acid sphingomyelinase in human PBMC lysates assessed as enzyme residual activity at 25 uM using BODIPY FL C5-sphingomyelin as substrate preincubated for 30 mins followed by mmLDL stimulation measured after 2 hrs by HPLC method.

Molecule `COc1ccc(CN2C(=O)COc3ccccc32)cc1` returned an IC50 in assay [1] of over 250 µM. For the same molecule, the Activity in the assay on PBMC [2] was found to be 100%.

For `COc1ccc(Cn2c3ccccc3c3ccccc32)cc1`, the Activity in the assay with PBMC [3] was determined as 30%; in the assay with PBMC [2], 14%. 156 µM corresponded to half-maximal inhibition in assay [1] (IC50).

Take `COc1ccc(CCN(C)CCCN2c3ccccc3Sc3ccccc32)cc1OC`: inhibition in assay [1] was half-maximal at 16 µM (IC50). For the same molecule, the Activity in the assay with PBMC [2] came out at 52%.

With `COc1ccc(CCNCCCNC2c3ccccc3CCc3ccccc32)cc1OC`, the IC50 in assay [1] is 39 µM. Further, the Activity with PBMC [2] worked out at 43%.

Take `COc1cc(CCN(C)CCCn2c3ccccc3c3ccccc32)c(OC)cc1CCN(C)CCCn1c2ccccc2c2ccccc21`: the inhibition result in assay [4] was “Active”. The same molecule gave an IC50 in assay [1] of 10 µM. Further, the Activity in the assay with PBMC [2] is recorded as 7%.

With `CNCCCN1c2ccccc2CCc2ccccc21`, the Activity in assay [5] was found to be 20%.

As to `COc1ccc(CCN(C)CCCn2c3ccccc3c3ccccc32)cc1OC`, the Activity in the assay on PBMC [3] was determined as 41%; in the assay with PBMC [2], 24%. Also, in assay [1], the IC50 is 14 µM.

In assay [1], `COc1ccc(CCN(C)CCCN2C(=O)COc3ccccc32)cc1` showed an IC50 of 38 µM.

For `COc1ccc(CCN(C)CCCN2c3ccccc3CCc3ccccc32)cc1`, the Activity in the assay with PBMC [3] stood at 30%; in the assay with PBMC [2], 36%.

As for `COc1ccc(CCNCCCNC2c3ccccc3CCc3ccccc32)cc1`, the IC50 in assay [1] is 17 µM.

For the molecule `COc1ccc(CCN2CCN(CCn3c4ccccc4c4ccccc43)CC2)cc1`, the Activity was 16% with PBMC [3] and 14% in the assay on PBMC [2].

Turning to `COc1ccc(CCN2[C@H](C)CN(CCCn3c4ccccc4c4ccccc43)C[C@@H]2C)cc1OC`, the IC50 in assay [1] was determined as 141 µM. The Activity with PBMC [2] turned out to be 35%.

`COc1ccc(CCNCCNc2cccc3ccccc23)cc1OC` showed an IC50 in assay [1] of 112 µM. For the same molecule, in the assay on PBMC [2], the Activity is 65%.

Consider `COc1ccc(CC(=O)N(C)CCCN2c3ccccc3CCc3ccccc32)cc1`, for which the IC50 in assay [1] turned out to be 107 µM. For the same molecule, in the assay on PBMC [2], the Activity is 69%.

`COc1ccc(CCN(C)CCCN2c3ccccc3Sc3ccc(Cl)cc32)cc1OC`: the values for the Activity in the assay with PBMC [3] and in the assay on PBMC [2] were 18% and 31%, respectively. Also, the IC50 in assay [1] was 12 µM.

Turning to `COc1ccc(CN(C)CCCn2c3ccccc3c3ccccc32)cc1`, in the assay on PBMC [2], the Activity is 17%.

For `COc1ccc(CCN(C)CCN2c3ccccc3CCc3ccccc32)cc1`, the Activity in the assay on PBMC [3] is 35%; in the assay on PBMC [2], 49%. Moreover, the IC50 in assay [1] amounted to 17 µM.

Turning to `COc1ccc(CCN(Cc2ccccc2)c2ccccn2)cc1`, the half-maximal inhibitory concentration (IC50) in assay [1] was over 250 µM. For the same molecule, in the assay with PBMC [2], the Activity is on record as 85%.

In the case of `COc1ccc(CCN(C)CCCN(c2ccccc2)c2ccccc2)cc1`, the IC50 in assay [1] was over 250 µM. Also, the Activity with PBMC [2] came to 35%.

With `COc1ccc(CCN2CCCN(C3c4ccccc4CCc4ccccc43)C2)cc1`, the Activity with PBMC [3] is 17%; in the assay on PBMC [2] it was 27%.

`COc1ccc(CCN2CCn3c4c(c5ccccc53)CCCC42)cc1` (stereo not given) yielded an IC50 in assay [1] of over 250 µM. In addition, the Activity in the assay with PBMC [2] was 19%.

For `COc1ccc(CCN2[C@H](C)CN(CCCn3c4ccccc4c4ccccc43)C[C@@H]2C)cc1`, the Activity with PBMC [3] is 0%; with PBMC [2], 25%.

Regarding `COc1ccc(CCN(C)CCCN2c3ccccc3Oc3ccccc32)cc1`, the Activity turned out to be 43% with PBMC [3] and 25% with PBMC [2].

As for `CN(C)CCCN1c2ccccc2CCc2ccccc21` [IMIPRAMINE], the Activity in the assay on PBMC [3] is 16%; with PBMC [2], 15%. In assay [1], this molecule had an IC50 of 5 µM.

As for `COc1ccc(CCN(C)CCCN2c3ccccc3Sc3ccccc32)cc1`, the IC50 in assay [1] is 9 µM. Also, the Activity in the assay on PBMC [2] was 100%.

Consider `COc1ccc(CCN(C)CCn2c3ccccc3c3ccccc32)cc1`, for which the Activity with PBMC [3] was 55%; in the assay with PBMC [2], 9%. Also, in assay [1], half-maximal inhibition (IC50) was put at 6 µM.

As to `COc1ccc(Cn2c(=O)[nH]c3ccccc3c2=O)cc1`, the Activity in the assay with PBMC [3] stood at 59%; with PBMC [2], 57%. In assay [1], this molecule had an IC50 of over 250 µM.

With `COc1ccc(CCN(C)CCN2c3ccccc3Sc3ccccc32)cc1`, the Activity in the assay with PBMC [3] and in the assay on PBMC [2] was 25% in each case.

Regarding `COc1ccc(CC(=O)N(C)CCN2c3ccccc3CCc3ccccc32)cc1`, the Activity worked out at 90% in the assay with PBMC [3] and 94% in the assay on PBMC [2]. The molecule further returned an IC50 in assay [1] of over 250 µM.

Take `CN(C)CCCN1c2ccccc2Sc2ccc(Cl)cc21` [CHLORPROMAZINE]: the IC50 in assay [1] amounted to 11 µM.

For the molecule `COc1ccc(CCN(C)CCN2c3ccccc3Sc3ccccc32)cc1OC`, the Activity in the assay with PBMC [2] is on record as 72%.

Turning to `COc1ccc(CCN(C)CCCN(c2ccccc2)c2ccccc2)cc1OC`, the Activity in the assay with PBMC [2] is on record as 59%.

The molecule `COc1ccc(CCNCc2cccc3ccccc23)cc1` came in with an IC50 in assay [1] of 240 µM. The Activity in the assay with PBMC [2] was determined as 100%.

The molecule `COc1ccc(CCN(C)CCCN2c3ccccc3CCc3ccccc32)cc1OC` gave a concentration for half-maximal inhibition (IC50) in assay [1] of 31 µM. The Activity in the assay with PBMC [2] came to 73%.

`COc1ccc(CC(=O)N(C)CCCn2c3ccccc3c3ccccc32)cc1` displayed an IC50 in assay [1] of over 250 µM. The Activity in the assay with PBMC [2] amounted to 100%.

In assay [1], `COc1ccc(CCN(C)CCC=C2c3ccccc3CCc3ccccc32)cc1` displayed an IC50 of 10 µM. Besides, in the assay on PBMC [2], the Activity was 10%.

Consider `COc1ccc(CCN(C)CCCN2c3ccccc3Sc3ccc(Cl)cc32)cc1`, for which the Activity in the assay with PBMC [2] is 71%.

In assay [1], `COc1ccc(CCN(C)CCCn2ccc3ccccc32)cc1` registered a concentration for half-maximal inhibition (IC50) of 21 µM. Also, the Activity in the assay with PBMC [2] came out at 84%.

Turning to `COc1ccc(CCN(C)CCCN2Cc3ccccc3CCc3ccccc32)cc1`, the Activity in the assay on PBMC [3] was found to be 2%; with PBMC [2], 8%. This molecule also registered an IC50 in assay [1] of 17 µM.

Take `COc1ccc(CCN2[C@H](C)CN(CCCN3c4ccccc4Oc4ccccc43)C[C@@H]2C)cc1`: the IC50 in assay [1] was found to be 43 µM. In the assay with PBMC [2], the Activity is on record as 10%.

Turning to `COc1ccc(CCN2CCCn3c4c(c5ccccc53)CCCC42)cc1` (stereo not given), in assay [1], 15 µM corresponded to half-maximal inhibition (IC50). Moreover, the Activity in the assay on PBMC [2] came out at 25%.

`COc1ccc(CCN(C)C(F)(F)C(F)(F)C(F)(F)C(F)(F)n2c3ccccc3c3ccccc32)cc1` gave a 50% inhibitory concentration (IC50) in assay [1] of over 250 µM. Moreover, in the assay with PBMC [2], the Activity is recorded as 80%.

In the case of `COc1ccc(CCNCc2cccc3ccccc23)cc1OC`, the IC50 in assay [1] is 96 µM. For the same molecule, in the assay on PBMC [2], the Activity came out at 86%.

In turn, `COc1ccc(CCN(C)CCC=C2c3ccccc3CCc3ccccc32)cc1OC` gave an IC50 in assay [1] of 10 µM. Moreover, in the assay on PBMC [2], the Activity was found to be 79%.

`COc1ccc(Cn2c(=O)c3ccccc3n(Cc3ccc(OC)cc3)c2=O)cc1` displayed a 50% inhibitory concentration (IC50) in assay [1] of over 250 µM. Also, the Activity in the assay on PBMC [2] came out at 4%.

`COc1ccc(CCN(C)CCCN2c3ccccc3Oc3ccccc32)cc1OC` yielded an IC50 in assay [1] of 13 µM. Moreover, in the assay on PBMC [2], the Activity came to 36%.

Take `COc1ccc(CCN(C)CCN2c3ccccc3CCc3ccccc32)cc1OC`: the Activity in the assay with PBMC [3] is 58%; in the assay with PBMC [2], 30%.

Regarding `COc1ccc(CCNCCNc2cccc3ccccc23)cc1`, in assay [1], the IC50 was determined as 116 µM. Besides, the Activity in the assay on PBMC [2] came to 87%.

Take `COc1ccc(CC(=O)N(C)CCCN2c3ccccc3Sc3ccc(Cl)cc32)cc1OC`: in assay [1], the IC50 was over 250 µM. The Activity in the assay on PBMC [2] stood at 41%.
